Experiment [1] addresses T1, TmCheA dimer (full-length T. maritima CheA) (Thermotoga maritima, UniProt Q56310).
T1 sequence (Q56310 1-671): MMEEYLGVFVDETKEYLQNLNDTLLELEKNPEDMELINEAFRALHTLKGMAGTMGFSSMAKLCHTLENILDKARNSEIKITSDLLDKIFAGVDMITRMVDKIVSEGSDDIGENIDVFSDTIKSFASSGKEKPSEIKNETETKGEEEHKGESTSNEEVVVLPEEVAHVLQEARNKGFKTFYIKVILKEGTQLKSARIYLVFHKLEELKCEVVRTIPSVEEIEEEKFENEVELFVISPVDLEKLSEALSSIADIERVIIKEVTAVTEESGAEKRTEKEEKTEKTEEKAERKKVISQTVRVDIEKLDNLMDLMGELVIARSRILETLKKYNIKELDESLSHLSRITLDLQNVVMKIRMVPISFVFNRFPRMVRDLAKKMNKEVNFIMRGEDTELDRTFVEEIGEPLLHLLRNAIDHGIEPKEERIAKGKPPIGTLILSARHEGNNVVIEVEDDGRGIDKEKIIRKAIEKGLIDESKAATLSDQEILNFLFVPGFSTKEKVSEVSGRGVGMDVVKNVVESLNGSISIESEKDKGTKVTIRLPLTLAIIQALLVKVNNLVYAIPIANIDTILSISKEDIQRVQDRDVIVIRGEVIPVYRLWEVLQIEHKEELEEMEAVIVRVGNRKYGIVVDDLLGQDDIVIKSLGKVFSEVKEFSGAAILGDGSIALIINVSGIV
The experiment is described as follows: Competition binding between ATP and TNP-ATP for TmCheA binding sites. The conditions noted are these: 4 °C, Mg2+. In a few lines: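 Competition titrations at 4 °C: TNP-ATP aliquots added to stirred full-length TmCheA (0.6 μM dimer) in TnM buffer (25 mM Tris, 0.5 mM EDTA, 10% glycerol, 25 mM NaCl, 50 mM K-glutamate, 20 mM MgCl2) containing 0, 2.34, 5.9, 11.9 or 23.4 mM ATP. Emission spectra (four-scan averages), background-corrected by mock titrations. At least two independent experiments averaged.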

For experiment [2], the target named is TmP4. The conditions noted are these: read-out: Kd^ATP for TmP4; chromatographic approach; ref [2]; cited from earlier work.
Experiment [3] addresses T2, TmP4 (isolated P4 domain of T. maritima CheA, monomer) (Thermotoga maritima, UniProt Q56310).
T2 sequence (Q56310 356-540): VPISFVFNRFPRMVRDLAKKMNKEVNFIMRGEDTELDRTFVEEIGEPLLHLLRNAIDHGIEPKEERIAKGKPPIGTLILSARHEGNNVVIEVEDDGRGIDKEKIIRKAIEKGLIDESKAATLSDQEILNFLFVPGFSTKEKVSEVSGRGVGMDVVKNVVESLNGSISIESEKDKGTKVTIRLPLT
Description: Fluorescence-monitored TNP-ATP binding titrations with TmP4. The following applies: 4 °C, Mg2+; λex 520 nm, emission 530–600 nm.

Experiment [4] concerns the target T1, TmCheA dimer (full-length T. maritima CheA). In kind it is binding. The conditions noted are these: 4 °C.
Experiment [5] addresses TmP4. The conditions noted are these: read-out: Upper limit of Kd for the TmP4–TNP-ATP binding interaction; previous work; ref [2]; cited from earlier work.
Where [6] appears, read: without versus with 20 mM MgCl2.

Values joined by “and” are separate entries in the source; they are usually repeats but may differ in a detail not shown here. Equal entries are not always repeated. “Also recorded” adds a separate entry of the source. Where two headings read alike, the source gives them in different places.

For the compound `Nc1ncnc2c1ncn2[C@@H]1O[C@H](COP(=O)(O)OP(=O)(O)OP(=O)(O)O)[C@@H](O)[C@H]1O` [ATP], in experiment [1], the “Kd2^ATP/Kd1^ATP (affinity difference between the two sites)” value was ~10^3 fold. Besides, the Kd in experiment [1] (read-out: Kd1^ATP (high-affinity site of TmCheA dimer), effect of competitor ATP on apparent Kd1^TNP) is ~6000 nM and 6000 nM; on TmP4 [2] it was 15000 nM.
Turning to `Nc1ncnc2c1ncn2[C@@H]1O[C@H](COP(=O)(O)OP(=O)(O)OP(=O)(O)O)[C@H]2OC3(O[C@H]21)C([N+](=O)[O-])=CC(=[N+]([O-])[O-])C=C3[N+](=O)[O-]` (some centres unmarked) [TNP-ATP, 2′(3′)-O-(2,4,6-trinitrophenyl)adenosine 5′-triphosphate], in experiment [3], the “IMFC (integrated molar fluorescence coefficient) of the TmP4 · TNP-ATP complex” value is 1.9 × 10^6 cps/μM. In experiment [4] (20 mM MgCl2, 0.6 μM TmCheA dimer, two-site model), the “IMFC of T.AA.T complex” value was 9.5 × 10^6 cps/μM. Moreover, the “IMFC of T.AA complex (IMFC site 1)” value in experiment [4] (20 mM MgCl2, TmCheA titrated with excess TNP nucleotide) is reported as 2.0 × 10^6 cps/μM. Moreover, the “IMFC site 2 (second, low-affinity site)” value in experiment [4] (Mg2+) is reported as 7.5 × 10^6 cps/μM. Besides, the “IMFC of T.AA complex from reverse stoichiometry titration” value in experiment [4] (Mg2+, TmCheA added to 0.28 μM TNP-ATP) was ~2× 10^6 cps/μM and 2.0 × 10^6 cps/μM. In experiment [4] (no MgCl2, 20 mM Na2EDTA), the “IMFC of T.AA complex, absence of Mg2+” value is given as 2.4 × 10^6 cps/μM. Moreover, the “IMFC of T.AA.T complex, absence of Mg2+” value in experiment [4] (no MgCl2, 20 mM Na2EDTA) was 8.9 × 10^6 cps/μM. The “Decrease of site 2 affinity in the absence of Mg2+” value in experiment [4] (setting [6]) was 5 fold. For the same compound, the “Effect of Mg2+ removal on site 1 binding” value in experiment [4] (setting [6]) is “insensitive to the presence or absence of Mg^2+”. Also, the Kd in experiment [4] (Kd1^TNP (high-affinity site 1 of TmCheA dimer), Mg2+, forward and reverse titrations at low protein and ligand concentrations (0.002–0.003 μM)) was ~1.6 nM and 1.6 nM; in experiment [4] (Kd1^TNP, titration of CheA with excess TNP-ATP, Mg2+, 0.003 μM TmCheA dimer, one-site binding model) it was 1.8 nM; in experiment [4] (Kd1^TNP, titration of TNP-ATP with excess TmCheA, Mg2+, 0.002 μM TNP-ATP, one-site binding model), 1.4 nM; on TmP4 [5], no more than 10 nM. In addition, in experiment [4] (reverse titration, 0.28 μM TNP-ATP, Mg2+), the “Binding stoichiometry of high-affinity TNP-ATP binding to TmCheA dimer” value is reported as “each TmCheA dimer can bind one molecule of TNP-ATP with high affinity; also recorded: one TNP-ATP per CheA dimer”.

(Values after paper PMC2811258 (Biochemistry, 2009).)
